According to ChEMBL document CHEMBL1144067, “Cancer chemopreventive agents (antitumor-promoters) from Ajuga decumbens” (J Nat Prod, 1999):

Assays:
Raji [1] = test: Inhibition of 12-O-tetradecanoylphorbol-13-acetate induced EBV-early antigen activation in human Raji cells at 500 molar ratio relative to control; format: cell-based; details: human gammaherpesvirus 4
Outline: (§1)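 Raji cells in RPMI-1640 treated 48 h at 37 °C with n-butyric acid (4 mmol), TPA (32 pmol = 20 ng/mL) and test agent at 10, 100, 500 or 1000 mol ratio/TPA (0.32–32 nmol). EA-positive cells in smears detected by indirect immunofluorescence; induction expressed relative to TPA positive control (100%), n = 3, ±S.D.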

Raji [2] = test: Inhibition of 12-O-tetradecanoylphorbol-13-acetate induced EBV-early antigen activation in human Raji cells at 100 molar ratio relative to control; format: cell-based; details: human gammaherpesvirus 4; outline: as §1
Raji [3] = test: Inhibition of 12-O-tetradecanoylphorbol-13-acetate induced EBV-early antigen activation in human Raji cells at 10 molar ratio relative to control; format: cell-based; details: human gammaherpesvirus 4; outline: as §1
Raji [4] = test: Inhibition of 12-O-tetradecanoylphorbol-13-acetate induced EBV-early antigen activation in human Raji cells at 1000 molar ratio relative to control; format: cell-based; details: human gammaherpesvirus 4; outline: as §1
[5] = Cytotoxicity against human Raji cells assessed as cell viability at 500 molar ratio after 48 hrs; format: cell-based; details: read-out: Activity
Outline: (§2)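 Raji cells (EBV genome-carrying, Burkitt's lymphoma-derived) grown in RPMI-1640 and incubated 48 h at 37 °C with 4 mmol n-butyric acid, 32 pmol TPA (20 ng/mL) and test agent at 10–1000 mol ratio/TPA (0.32–32 nmol). Viability given as percentage of Raji cells; n = 3, ±S.D.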

[6] = Cytotoxicity against human Raji cells assessed as cell viability at 100 molar ratio after 48 hrs; format: cell-based; details: read-out: Activity; outline: as §2
[7] = Cytotoxicity against human Raji cells assessed as cell viability at 1000 molar ratio after 48 hrs; format: cell-based; details: read-out: Activity; outline: as §2
[8] = Cytotoxicity against human Raji cells assessed as cell viability at 10 molar ratio after 48 hrs; format: cell-based; details: read-out: Activity; outline: as §2
Mus musculus [9] = test: Inhibition of DMBA-induced/TPA-promoted carcinogenesis in mouse assessed as number of skin papillomas per mouse at 85 nmol administered twice weekly after 1 week of initiation for 10 weeks; format: functional
Outline: (§3)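 Female SPF ICR mice, 6 weeks old, 15 per group, backs shaved; single topical DMBA initiation (100 μg, 390 nmol) in 0.1 mL acetone. From 1 week after, promotion with TPA 1.7 nmol twice weekly, plus 85 nmol test agent. Papilloma incidence and number per mouse monitored weekly for 20 weeks.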

Mus musculus [10] = test: Inhibition of DMBA-induced/TPA-promoted carcinogenesis in mouse assessed as number of skin papillomas per mouse at 85 nmol administered twice weekly after 1 week of initiation for 20 weeks; format: functional; outline: as §3

SMILES	EBV-EA induction remaining (% of TPA control) (Raji [1]) [%]	EBV-EA induction remaining (% of TPA control) (Raji [2]) [%]	EBV-EA activation relative to TPA control (Raji [3]) [%]	EBV-EA induction remaining (% of TPA control) (Raji [4]) [%]	viability at 48 h, 500 molar ratio [5] [%]	viability at 48 h, 100 molar ratio [6] [%]	viability at 48 h, 1000 molar ratio [7] [%]	viability at 48 h, 10 molar ratio [8] [%]	Activity (Mus musculus [9])	Activity (Mus musculus [10])
CC(C)(O)CC[C@@H](O)[C@@](C)(O)[C@H]1CC[C@@]2(O)C3=CC(=O)[C@]4(O)C[C@@H](O)[C@@H](O)C[C@]4(C)[C@H]3CC[C@]12C	23.4	65.9	100	0						
CC(=O)OC[C@@]12[C@@H](OC(C)=O)C[C@@H](C)[C@](C)(C[C@H](OC(C)=O)C3=CC(=O)OC3)[C@H]1[C@H](OC(C)=O)CC[C@]21CO1 [AJUGAPANTIN A]	54.7	79.2	100	10.6	> 80	> 80	70	> 80		
CC1(C)[C@@H](O)CC[C@]2(C)[C@H]3C(=O)C=C4[C@@H]5C[C@@](C)(C(=O)O)CC[C@]5(C)CC[C@@]4(C)[C@]3(C)CC[C@@H]12 [ENOXOLONE]									4	9
C/C=C(/C)C(=O)O[C@@H]1CC[C@]2(CO2)[C@]2(COC(C)=O)[C@@H](OC(C)=O)C[C@@H](C)[C@](C)(C[C@H](OC(C)=O)C3=CC(=O)OC3)[C@@H]12	42.6	73.5	100	0	> 80	> 80	60	> 80		
CCC1=C(C)C(=O)O[C@@H]([C@](C)(O)[C@H]2CC[C@@]3(O)C4=CC(=O)[C@@H]5C[C@@H](O)[C@@H](O)C[C@]5(C)[C@H]4CC[C@]23C)C1	58.2	81	100	17.5	> 80	> 80	60	> 80		
C[C@@H]1C(=O)O[C@H](C)[C@H]1C[C@@H](O)[C@](C)(O)[C@H]1CC[C@@]2(O)C3=CC(=O)[C@]4(O)C[C@@H](O)[C@@H](O)C[C@]4(C)[C@H]3CC[C@]12C	51.9	80.2	100	0	> 80	> 80	70	> 80		
COc1cc(C(=O)O)ccc1O [VANILLIC ACID]	46.2	73.9	90.2	0	> 80	> 80	60	> 80		
O=c1cc(-c2ccc(O)cc2)oc2cc(O)cc(O)c12 [APIGENIN]	65.9	83.7	100	31.5	> 80	> 80	50	> 80		
C=C(CO)C(CC)C[C@@H](O)[C@@](C)(O)[C@H]1CC[C@@]2(O)C3=CC(=O)[C@@H]4C[C@@H](O)[C@@H](O)C[C@]4(C)[C@H]3CC[C@]12C (some centres not stated)	49.1	72.6	95.8	4.6	> 80	> 80	70	> 80		
